The source of these data is ChEMBL document CHEMBL5696442, “Discovery of type II inhibitors of TGFβ-activated kinase 1 (TAK1) and mitogen-activated protein kinase kinase kinase kinase 2 (MAP4K2)” (J Med Chem, 2015).

Assay type in all cases: cell-based
For assay [1], the target named is Mitogen-activated protein kinase kinase kinase 1 (Homo sapiens) (UniProt Q13233). The assay can be described thus: Inhibition of MAP3K1 Lys2 labeling site in human A-375 cells at 0.5 uM by KiNativ Profiling analysis relative to control.
The target in assay [2] is Wee1-like protein kinase (Homo sapiens) (UniProt P30291). The assay can be described thus: Inhibition of Wee1 Lys2 labeling site in human A-375 cells at 0.5 uM by KiNativ Profiling analysis relative to control.
The target of assay [3] is Cyclin-dependent kinase 1 (Homo sapiens) (UniProt P06493). Nature of the assay: Inhibition of CDC2 Lys2 labeling site harbouring VLHRDLKPQNLLIDDKGTIK in human A-375 cells at 5 uM by KiNativ Profiling analysis relative to control. The method in brief: (§1)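 Live A375 melanoma cells were treated with compound at 5 or 0.5 μM. The cells were then lysed, and the lysates were labeled with a lysine-reactive ATP or ADP-biotin acyl probe (KiNativ). Inhibition is the compound's protection of each kinase labeling-site peptide from probe labeling, relative to untreated control.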

Assay [4] deals with RAC-gamma serine/threonine-protein kinase (Homo sapiens) (UniProt Q9Y243). Nature of the assay: Inhibition of AKT3 ATP Loop labeling site in human A-375 cells at 0.05 uM by KiNativ Profiling analysis relative to control.
In assay [5] the target is p38 delta/gamma (Homo sapiens) (UniProt O15264+P53778). Nature of the assay: Inhibition of p38delta/gamma Lys2 labeling site in human A-375 cells at 5 uM by KiNativ Profiling analysis relative to control.
The target in assay [6] is Misshapen-like kinase 1 (Homo sapiens) (UniProt Q8N4C8). The assay can be described thus: Inhibition of ZC3/MINK Lys2 labeling site in human A-375 cells at 0.5 uM by KiNativ Profiling analysis relative to control.
For assay [7], the target named is Serine/threonine-protein kinase Nek6 (Homo sapiens) (UniProt Q9HC98). Nature of the assay: Inhibition of NEK6 Lys2 labeling site in human A-375 cells at 5 uM by KiNativ Profiling analysis relative to control.
The target in assay [8] is T1, Phosphatidylinositol 5-phosphate 4-kinase type-2 gamma (Homo sapiens) (UniProt Q8TBX8).
T1 sequence (whole entry): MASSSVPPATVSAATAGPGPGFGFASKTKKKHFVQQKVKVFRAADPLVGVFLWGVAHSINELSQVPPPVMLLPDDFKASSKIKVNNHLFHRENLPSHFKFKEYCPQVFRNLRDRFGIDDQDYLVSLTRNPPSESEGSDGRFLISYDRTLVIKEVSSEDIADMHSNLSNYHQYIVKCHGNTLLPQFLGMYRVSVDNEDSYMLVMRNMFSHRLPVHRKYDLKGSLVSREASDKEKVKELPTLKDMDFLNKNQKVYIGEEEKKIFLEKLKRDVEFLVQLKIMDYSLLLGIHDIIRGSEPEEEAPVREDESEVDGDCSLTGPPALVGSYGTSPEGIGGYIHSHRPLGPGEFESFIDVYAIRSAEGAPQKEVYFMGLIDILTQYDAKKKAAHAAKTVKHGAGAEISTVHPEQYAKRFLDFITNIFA
Nature of the assay: Inhibition of PIP4K2C ATP labeling site harbouring VKELPTLK in human A-375 cells at 0.5 uM by KiNativ Profiling analysis relative to control. The method, boiled down:
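Live A375 melanoma cells were treated with compound at 5 or 0.5 μM, then lysed. Lysates were labeled with a lysine-reactive ATP or ADP-biotin probe. Read-out was the compound's protection of kinase labeling sites from probe labeling (KiNativ).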

The target of assay [9] is Interferon-induced, double-stranded RNA-activated protein kinase (Homo sapiens) (UniProt P19525). The assay can be described thus: Inhibition of PKR Lys2 labeling site in human A-375 cells at 5 uM by KiNativ Profiling analysis relative to control.
For assay [10], the target named is T2, Serine/threonine-protein kinase ULK3 (Homo sapiens) (UniProt Q6PHR2).
T2 sequence (whole entry): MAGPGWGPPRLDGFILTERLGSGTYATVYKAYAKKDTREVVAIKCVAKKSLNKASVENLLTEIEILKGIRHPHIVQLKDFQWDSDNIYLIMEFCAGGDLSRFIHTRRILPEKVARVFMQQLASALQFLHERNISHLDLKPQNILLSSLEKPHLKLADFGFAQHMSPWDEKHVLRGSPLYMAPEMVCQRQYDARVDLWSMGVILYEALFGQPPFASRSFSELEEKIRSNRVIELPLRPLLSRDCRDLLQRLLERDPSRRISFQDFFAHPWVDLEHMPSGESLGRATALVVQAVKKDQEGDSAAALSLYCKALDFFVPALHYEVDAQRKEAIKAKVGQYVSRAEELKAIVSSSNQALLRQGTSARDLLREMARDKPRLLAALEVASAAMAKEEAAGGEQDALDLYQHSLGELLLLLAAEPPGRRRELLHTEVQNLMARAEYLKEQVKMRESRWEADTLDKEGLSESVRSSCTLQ
The assay can be described thus: Inhibition of ULK3 Lys2 labeling site in human A-375 cells at 5 uM by KiNativ Profiling analysis relative to control.

For assay [11], the target named is DNA-PK/Ku70/Ku85 (Homo sapiens) (UniProt P78527+P12956+P13010). Nature of the assay: Inhibition of DNAPK ATP labeling site harbouring EHPFLVKGGEDLR in human A-375 cells at 0.05 uM by KiNativ Profiling analysis relative to control.
Assay [12] addresses Cyclin-dependent kinase 11B (Homo sapiens) (UniProt P21127). The assay can be described thus: Inhibition of CDK11 Lys2 labeling site in human A-375 cells at 5 uM by KiNativ Profiling analysis relative to control. The method in brief: as §1
For assay [13], the target named is Cyclin-dependent kinase 17 (Homo sapiens) (UniProt Q00537). The assay can be described thus: Inhibition of PCTAIRE2 Lys1 labeling site harbouring SKLTENLVALKEIR in human A-375 cells at 0.5 uM by KiNativ Profiling analysis relative to control.
In assay [14] the target is Calcium/calmodulin-dependent protein kinase kinase 2 (Homo sapiens) (UniProt Q96RR4). Nature of the assay: Inhibition of CaMKK2 Lys2 labeling site in human A-375 cells at 5 uM by KiNativ Profiling analysis relative to control. The method in brief:
as §1

Assay [15] has as its target Tyrosine-protein kinase Fyn (Homo sapiens) (UniProt P06241). Nature of the assay: Inhibition of FYN ACT labeling site in human A-375 cells at 0.5 uM by KiNativ Profiling analysis relative to control.
A further assay deals with Ephrin type-A receptor 2 (Homo sapiens, UniProt P29317). Nature of the assay: Inhibition of EphA2 ACT labeling site in human Huh-7 cells at 1 uM by KiNativ Profiling analysis relative to control.
Sequence of Ephrin type-A receptor 2 (P29317 whole entry): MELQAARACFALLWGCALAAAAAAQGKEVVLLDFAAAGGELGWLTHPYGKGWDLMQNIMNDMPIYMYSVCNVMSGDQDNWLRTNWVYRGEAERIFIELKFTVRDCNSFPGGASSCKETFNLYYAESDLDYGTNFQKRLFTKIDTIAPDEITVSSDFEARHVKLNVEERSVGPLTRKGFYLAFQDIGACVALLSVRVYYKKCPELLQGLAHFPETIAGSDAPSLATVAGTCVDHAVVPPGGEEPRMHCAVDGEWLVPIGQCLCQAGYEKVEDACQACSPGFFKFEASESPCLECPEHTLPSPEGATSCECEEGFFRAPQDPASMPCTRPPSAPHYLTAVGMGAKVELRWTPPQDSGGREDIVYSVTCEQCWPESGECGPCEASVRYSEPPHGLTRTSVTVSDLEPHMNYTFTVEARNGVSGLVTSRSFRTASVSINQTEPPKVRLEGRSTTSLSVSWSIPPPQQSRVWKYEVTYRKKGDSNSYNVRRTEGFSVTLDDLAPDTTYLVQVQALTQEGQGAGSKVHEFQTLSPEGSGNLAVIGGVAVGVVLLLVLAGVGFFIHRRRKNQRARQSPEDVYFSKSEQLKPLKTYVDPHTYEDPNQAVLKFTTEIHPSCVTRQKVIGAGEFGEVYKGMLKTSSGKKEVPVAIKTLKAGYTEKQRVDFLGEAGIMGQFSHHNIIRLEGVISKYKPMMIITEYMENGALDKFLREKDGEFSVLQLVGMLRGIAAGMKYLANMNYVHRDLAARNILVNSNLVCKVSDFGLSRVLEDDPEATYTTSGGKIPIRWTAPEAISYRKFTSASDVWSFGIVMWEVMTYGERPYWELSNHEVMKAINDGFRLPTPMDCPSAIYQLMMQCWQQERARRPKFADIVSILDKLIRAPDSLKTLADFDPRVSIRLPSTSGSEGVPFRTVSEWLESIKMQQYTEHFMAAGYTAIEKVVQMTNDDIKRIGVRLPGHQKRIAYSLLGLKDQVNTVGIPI

Sequence of Cyclin-dependent kinase 17 (Homo sapiens) (Q00537 whole entry, looked up): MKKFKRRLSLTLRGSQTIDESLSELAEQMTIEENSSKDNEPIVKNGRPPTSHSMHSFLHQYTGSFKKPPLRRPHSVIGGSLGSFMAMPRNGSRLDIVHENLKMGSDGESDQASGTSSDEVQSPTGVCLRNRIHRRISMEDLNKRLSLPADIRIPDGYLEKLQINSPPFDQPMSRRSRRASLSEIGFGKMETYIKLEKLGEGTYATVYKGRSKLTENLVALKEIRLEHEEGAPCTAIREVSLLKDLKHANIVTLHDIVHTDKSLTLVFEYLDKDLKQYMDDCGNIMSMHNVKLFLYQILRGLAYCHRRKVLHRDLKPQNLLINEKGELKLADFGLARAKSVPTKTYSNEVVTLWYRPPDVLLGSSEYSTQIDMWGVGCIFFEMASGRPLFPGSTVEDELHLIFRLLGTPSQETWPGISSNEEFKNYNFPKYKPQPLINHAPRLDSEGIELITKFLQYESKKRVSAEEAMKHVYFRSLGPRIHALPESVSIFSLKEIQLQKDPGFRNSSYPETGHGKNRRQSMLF
Sequence of Tyrosine-protein kinase Fyn (Homo sapiens) (P06241 2-537 limits assumed): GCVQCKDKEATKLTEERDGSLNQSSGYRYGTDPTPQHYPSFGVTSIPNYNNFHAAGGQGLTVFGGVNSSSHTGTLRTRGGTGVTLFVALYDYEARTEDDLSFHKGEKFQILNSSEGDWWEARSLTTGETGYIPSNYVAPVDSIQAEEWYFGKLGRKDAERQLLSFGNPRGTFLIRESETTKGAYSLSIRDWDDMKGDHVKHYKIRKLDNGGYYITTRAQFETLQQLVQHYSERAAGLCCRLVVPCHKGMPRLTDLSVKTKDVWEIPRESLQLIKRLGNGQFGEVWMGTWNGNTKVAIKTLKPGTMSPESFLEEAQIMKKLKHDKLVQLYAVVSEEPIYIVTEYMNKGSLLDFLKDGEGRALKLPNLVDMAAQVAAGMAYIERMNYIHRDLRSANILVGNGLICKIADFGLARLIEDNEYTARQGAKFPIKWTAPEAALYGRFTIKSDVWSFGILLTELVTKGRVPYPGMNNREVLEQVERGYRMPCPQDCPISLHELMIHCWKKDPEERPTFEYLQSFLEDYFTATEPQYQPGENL
Sequence of Interferon-induced, double-stranded RNA-activated protein kinase (Homo sapiens) (P19525 whole entry): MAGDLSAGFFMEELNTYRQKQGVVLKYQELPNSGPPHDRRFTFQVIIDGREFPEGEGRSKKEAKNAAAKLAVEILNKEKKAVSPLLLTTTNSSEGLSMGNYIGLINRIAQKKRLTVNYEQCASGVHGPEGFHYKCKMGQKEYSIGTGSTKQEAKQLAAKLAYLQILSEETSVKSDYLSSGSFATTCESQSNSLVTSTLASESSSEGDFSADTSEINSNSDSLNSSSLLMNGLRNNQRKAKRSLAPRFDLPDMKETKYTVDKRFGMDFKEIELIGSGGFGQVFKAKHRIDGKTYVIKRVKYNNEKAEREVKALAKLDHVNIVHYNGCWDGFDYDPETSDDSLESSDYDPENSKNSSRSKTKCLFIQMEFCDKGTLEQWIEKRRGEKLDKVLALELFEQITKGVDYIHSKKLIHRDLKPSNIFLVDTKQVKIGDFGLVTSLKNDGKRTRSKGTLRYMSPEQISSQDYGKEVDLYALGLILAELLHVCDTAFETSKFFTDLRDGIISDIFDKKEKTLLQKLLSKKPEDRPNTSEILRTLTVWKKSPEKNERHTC
Sequence of Cyclin-dependent kinase 1 (Homo sapiens) (P06493 whole entry, looked up): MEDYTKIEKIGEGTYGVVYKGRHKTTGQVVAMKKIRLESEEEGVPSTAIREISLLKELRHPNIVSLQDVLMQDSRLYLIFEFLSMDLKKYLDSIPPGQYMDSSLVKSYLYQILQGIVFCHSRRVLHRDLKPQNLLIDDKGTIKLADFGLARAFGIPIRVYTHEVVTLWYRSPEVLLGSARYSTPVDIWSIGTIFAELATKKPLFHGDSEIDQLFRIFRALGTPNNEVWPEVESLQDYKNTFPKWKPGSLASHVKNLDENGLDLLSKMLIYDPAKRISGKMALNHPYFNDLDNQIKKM
Sequence of Misshapen-like kinase 1 (Homo sapiens) (Q8N4C8 whole entry, looked up): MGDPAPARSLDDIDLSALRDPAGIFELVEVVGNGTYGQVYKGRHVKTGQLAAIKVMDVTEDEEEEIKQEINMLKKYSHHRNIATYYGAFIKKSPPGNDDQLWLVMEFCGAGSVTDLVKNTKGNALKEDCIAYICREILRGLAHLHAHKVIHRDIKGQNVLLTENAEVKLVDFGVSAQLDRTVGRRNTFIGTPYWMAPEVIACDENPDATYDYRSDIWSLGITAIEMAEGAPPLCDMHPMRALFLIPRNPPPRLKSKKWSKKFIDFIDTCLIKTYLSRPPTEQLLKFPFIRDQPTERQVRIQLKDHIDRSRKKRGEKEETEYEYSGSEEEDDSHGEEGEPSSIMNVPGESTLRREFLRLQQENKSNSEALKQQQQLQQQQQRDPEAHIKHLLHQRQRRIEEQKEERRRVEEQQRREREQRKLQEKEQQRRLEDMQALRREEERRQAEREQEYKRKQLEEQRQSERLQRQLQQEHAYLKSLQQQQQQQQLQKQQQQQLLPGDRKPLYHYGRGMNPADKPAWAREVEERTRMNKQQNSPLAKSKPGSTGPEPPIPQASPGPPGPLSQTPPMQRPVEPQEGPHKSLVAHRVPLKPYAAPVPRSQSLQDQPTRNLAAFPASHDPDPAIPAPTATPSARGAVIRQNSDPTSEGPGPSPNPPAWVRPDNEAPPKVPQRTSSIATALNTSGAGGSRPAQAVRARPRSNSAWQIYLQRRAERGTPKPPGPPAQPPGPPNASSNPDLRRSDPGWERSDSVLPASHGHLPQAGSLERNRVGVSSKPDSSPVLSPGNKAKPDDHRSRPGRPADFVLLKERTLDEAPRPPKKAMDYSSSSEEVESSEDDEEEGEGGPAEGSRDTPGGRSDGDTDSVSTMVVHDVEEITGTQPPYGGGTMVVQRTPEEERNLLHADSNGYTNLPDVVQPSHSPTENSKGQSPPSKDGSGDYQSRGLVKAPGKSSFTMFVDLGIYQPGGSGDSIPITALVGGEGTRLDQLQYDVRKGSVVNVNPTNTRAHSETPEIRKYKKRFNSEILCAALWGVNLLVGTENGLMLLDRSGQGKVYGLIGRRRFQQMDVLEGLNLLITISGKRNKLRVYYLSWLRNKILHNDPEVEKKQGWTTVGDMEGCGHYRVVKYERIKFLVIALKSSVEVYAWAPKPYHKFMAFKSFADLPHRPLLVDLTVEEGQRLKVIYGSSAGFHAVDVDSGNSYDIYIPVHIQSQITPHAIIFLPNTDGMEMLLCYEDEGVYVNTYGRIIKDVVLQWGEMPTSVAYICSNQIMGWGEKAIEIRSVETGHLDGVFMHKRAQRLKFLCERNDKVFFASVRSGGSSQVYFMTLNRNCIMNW
Sequence of Calcium/calmodulin-dependent protein kinase kinase 2 (Homo sapiens) (Q96RR4 2-588 limits assumed): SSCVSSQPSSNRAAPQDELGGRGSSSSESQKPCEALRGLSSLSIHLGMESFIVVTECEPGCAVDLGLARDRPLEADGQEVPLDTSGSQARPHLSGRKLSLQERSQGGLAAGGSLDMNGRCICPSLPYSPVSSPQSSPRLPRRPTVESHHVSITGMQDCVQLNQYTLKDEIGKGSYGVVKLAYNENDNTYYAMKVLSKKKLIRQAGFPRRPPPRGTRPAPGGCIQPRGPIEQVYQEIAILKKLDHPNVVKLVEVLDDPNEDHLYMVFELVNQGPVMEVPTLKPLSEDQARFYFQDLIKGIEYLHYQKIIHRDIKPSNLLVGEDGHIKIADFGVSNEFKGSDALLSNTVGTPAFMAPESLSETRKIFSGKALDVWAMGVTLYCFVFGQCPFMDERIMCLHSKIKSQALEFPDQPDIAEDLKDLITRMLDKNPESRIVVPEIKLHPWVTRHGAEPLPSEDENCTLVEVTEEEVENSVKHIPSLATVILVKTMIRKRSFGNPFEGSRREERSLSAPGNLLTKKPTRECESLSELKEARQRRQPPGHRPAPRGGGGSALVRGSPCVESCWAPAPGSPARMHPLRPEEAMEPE

Consider `CCN1CCN(Cc2ccc(NC(=O)c3ccc(C)c(/C=C/c4cnc5[nH]ccc5c4OC)c3)cc2C(F)(F)F)CC1`, for which the inhibition (commonly the change of the read-out against control, counted positive when it falls) is 43.9% in [1]; 8% in assay [2]; -3.1% in [3]; 20.9% in assay [4]; 52.7% in assay [5]; 48.1% in assay [6]. In addition, the inhibition is 3.1% in assay [7]; 9.2% in assay [8]; -6.7% in assay [9]; 52.5% in [10]; 9.9% in assay [11]; 16.9% in assay [12]. Moreover, the inhibition in assay [13] was 11.3%; in assay [14] it was 3.9%; in assay [15], 72.6%.
As for `CCN1CCN(Cc2ccc(NC(=O)c3ccc(C)c(Oc4ccnc5[nH]ccc45)c3)cc2C(F)(F)F)CC1`, the inhibition in assay [1] was 39.7%; in assay [2] it was 13.6%; in assay [3] it was 34.7%; in [4], -3.9%; in [5], more than 94%; at Ephrin type-A receptor 2, 16.1%. In addition, the inhibition in [6] was 70.8%; in assay [7], 6.4%; in assay [8] it was -1.8%; in [9], 2.1%; in assay [10], 44.8%; in [11], -9.3%. The inhibition in assay [12] amounted to 18%; in assay [13], 31.7%; in [14] it was 34.8%; in [15] it was 36.5%.
For `CNc1cc(Oc2cc(C(=O)Nc3cc(N4CCN(C)CC4)cc(C(F)(F)F)c3)ccc2C)ncn1`, at Ephrin type-A receptor 2, the inhibition amounted to 69.2%.
